Measurements published in PubChem BioAssay AID822 (SRMLSC, 2007).

tested on: HUVEC proliferation, viability ATP luminescence; test: growth suppression of umbilical vein endothelial cells – cell-based, HUVEC, ATP luminescence, dose response (AID 822);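 also: cells exposed to compound for 72 h before the ATP read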
Summary of the method: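 Assay system: HUVEC primary endothelial cells, low passage (≤12); amount: 1250 HUVEC cells seeded per well; buffer or medium: EBM plus 2% FBS; read-out: percent viability relative to median untreated cell signal, EC50 via four-parameter fit; signal: luminescent ATP measurement with CellTiter-Glo reagent; schedule: 72 h exposure, 37 °C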

SMILES	EC50 [µM]
CCCCC(=O)O[C@H]1CC[C@H]2[C@@H]3CCc4cc(O)ccc4[C@H]3CC[C@]12C	7.16
Cc1ccc2[nH]c3c(N4CCN(Cc5ccccc5)CC4)ncnc3c2c1	8.08
CCOC(=O)c1cnc(-n2nc(C)cc2C)nc1NCc1ccc2c(c1)OCO2	2.34
Cc1ccccc1-c1nc(CN2CCC(C(=O)NCCCN3CC(C)CC(C)C3)CC2)c(C)o1 (centres undefined)	4.85
Cc1cc(C)n(CC(O)Cn2c3ccc(Br)cc3c3cc(Br)ccc32)c(=O)n1 (centres undefined)	10.7
CC1=CC(C)(C)Nc2ccc(OC(=O)c3cccnc3)cc21	12.3
Cc1cccc(NC(=O)Nc2cccc(Oc3c(F)c(F)c(F)c(F)c3F)c2)c1	15.3
CCCCCCOC(=O)C(C#N)c1nc2ccccc2nc1N1CCN(CC)CC1 (centres undefined)	8.05
Oc1ccccc1/C=N/Nc1nccnc1Cl	6.28
O=C(Cn1c(=O)n(CCCC(=O)NC2CCCC2)c(=O)c2ccccc21)NCCC1=CCCCC1	18.1
COC(=O)COc1ccc(S(=O)(=O)NCCC2=CCCCC2)cc1Cl	9.76
CCOC(=O)N1CCN(c2ncnc3c2oc2nc(C(C)C)c4c(c23)CCC4)CC1	19.4
CCOC(=O)c1ccccc1Nc1cn(C(C)=O)c2ccccc12	11.7
Cc1nn(-c2ccc(Cl)cc2)c2sc(C(=O)N3CCN(c4ccccn4)CC3)cc12	19
COC(=O)c1ccc2c(=O)n(Cc3ccco3)c(SCC(=O)Nc3ccccc3Cl)nc2c1	4.94
CC(=O)Nc1ccc(NC2=Nc3ccccc3N3C2=Nc2c(c(C)nn2-c2ccccc2)C3c2ccccc2)cc1 (centres undefined)	15.8
CC1CCc2sc3nc(N4CCN(CCO)CC4)n4ncnc4c3c2C1 (centres undefined)	19.6
Cc1occc1-c1nnc(SCC(=O)NCc2cccs2)n1-c1ccc(F)cc1	15.2
O=C1C=C(c2ccc(Cl)cc2)C(=O)N1Nc1ccccc1	10.7
C/C(CC1CC2=C(CC1(C)C)C(C)(C)CCC2)=N\NC(N)=S (centres undefined)	4.89
CCOC(=O)c1cccc2c1-c1ccccc1/C2=N/O	1.31
CC(C)CC[n+]1ccn(C2=C([O-])c3ccccc3C(=O)/C2=N\S(=O)(=O)c2ccccc2)c1	5.38
CCCOc1ccc(-c2nc(C#N)c(NCCCn3ccnc3)o2)cc1	11.3
CCCCN(Cc1ccco1)C(=O)c1cc2c(=O)[nH]c3ccc(C)cc3c2s1	4.57
Cc1ccc2[nH]c(=O)c(C3C(C#N)=C(N)Oc4c3ccc3cccnc43)cc2c1 (centres undefined)	9.52
Cc1cc(C)n(-c2nc(NCCC(C)C)c3c4c(sc3n2)COC(C)(C)C4)n1	14.5

SMILES	EC50 [µM]
COc1ccc(NC(=O)c2oc3ccccc3c2NC(=O)COc2ccccc2OC)c(OC)c1	2.8
COc1ccc(-n2nnnc2S(=O)(=O)CC(=O)N2CCCCC2)cc1	7.76
COc1ccc(C(=O)C(CN2CCOCC2)c2ccccc2)cc1F (centres undefined)	7.19
c1ccc(-c2noc(-c3ccc4c(c3)OCO4)n2)nc1	2.47
Nc1nc(Nc2cccc3ccccc23)nc(C2CCCC2=O)n1 (centres undefined)	11.4
COc1ccc(NC(=O)c2cc3n(n2)C(C(F)(F)F)CC(c2ccc(OC)cc2)N3)cc1 (centres undefined)	9.91
COC(=O)C1=C(O)/C(=C\c2ccc(CNC(=O)C(=O)Nc3ccc(C)c(C)c3)o2)N=C1C	13.3
N/C(Cc1ccc(Cl)cc1)=N\OC(=O)c1ccc2ccccc2c1	9.87
Cc1ccccc1NS(=O)(=O)c1ccc(N2CCCC2=O)cc1	19.6
Cc1coc2c(O)cc3c(c12)OC1(N2CCCCC2)C(=O)NCCCC31 (centres undefined)	7.41
COc1ccc2[nH]c(=O)c(CN(C3CCCCC3)C(c3nnnn3Cc3ccco3)C(C)C)cc2c1 (centres undefined)	8.72
Cc1ccccc1C(=O)c1cccn1CC(=O)NCCN1CCN(c2cccc(C)c2C)CC1	8.36
Cc1cccc(N2CCN(C(=O)Cn3sc4nc(C)cc(C)c4c3=O)CC2C)c1 (centres undefined)	12.4
COc1ccc(OC)c(CCNC(=O)Cn2sc3nc(C)cc(C)c3c2=O)c1	12.1
Cn1cc(/C=N/n2cnc3scc(-c4ccccc4)c3c2=O)c2ccccc21	4.94
Oc1c(CN2CCN(c3ccccn3)CC2)cc(Cl)c2cccnc12	7.42
O=c1[nH]c2cc3c(cc2cc1C(c1nnnn1Cc1ccccc1)N1CCCCCC1)OCCO3 (centres undefined)	13.1
CCC(C)NC(=O)c1c(N)n(/N=C/c2ccccn2)c2nc3ccccc3nc12 (centres undefined)	9.34
COc1ccccc1-c1cc(C(=O)Nc2cc(C)n(Cc3ccc(Cl)cc3)n2)no1	5.84
O=C(OCC(=O)N1CCN(C(=O)c2ccco2)CC1)c1cc(-c2ccc(Cl)c(Cl)c2Cl)nc2ccccc12	4.16
CCOc1cc(N2CCOCC2)c(OCC)cc1NC(=O)COc1cccc2cccnc12	14.9
CN1CCN(C(=O)c2ccc(COc3ccc(Cl)cc3Cl)cc2)CC1	13.3
COc1ccc(N/N=C2/CCCCC2=O)cc1	3.51
COc1ccc(O)c(-c2cc(-c3cccc(Br)c3)n[nH]2)c1	10.8
CN1CCN(c2ccc(NC(=O)c3cccc(OCc4ccccc4)c3)cc2)CC1	11.4
CC(C)c1nnc(NC(=O)CCS(=O)(=O)c2nc(-c3cccs3)cc(C(F)(F)F)n2)s1	9.9

SMILES	EC50 [µM]
Oc1ccccc1NCC(O)Cn1ccc2ccccc21 (centres undefined)	8.76
CCC(C)NC(=O)c1c(N)n(/N=C/c2cccnc2)c2nc3ccccc3nc12 (centres undefined)	12.6
CS(=O)(=O)c1nc(-c2cccs2)cc(C(F)(F)F)n1	6.11
COc1ccc(-c2nnc(NC(=O)c3ccc(S(=O)(=O)N4CCCc5ccccc54)cc3)o2)cc1	2.96
Cc1ccc(S(=O)(=O)c2c(C)nn(C(C)(C)C)c2OC(=O)c2ccc(Br)o2)cc1	4.57
CC1(C)Nc2ccc(O)cc2-c2c1ssc2=S	4.58
Brc1ccccc1OCCCn1cnc2ccccc21	13.2
CCc1ccc(-c2nc(CN3CCC(C(=O)N4CCN(c5ccccc5)CC4)CC3)c(C)o2)cc1	4.09
CCCCCCn1c(O)c(C=NC2CCCCC2N)c(=O)[nH]c1=O (centres undefined)	9.15
O=C(Nc1ccccc1)c1cccc(-c2nnc(-c3ccccc3)o2)c1	10.6
CC1(C)Cc2c(C#N)c(N3CCN(C(=O)c4ccco4)CC3)nc(Cc3ccccc3)c2CO1	7.74
COc1cc(OC)cc(C(=O)Nc2ccc(-c3nc4ccccc4o3)cc2)c1	6.75
CC1CCCCN1S(=O)(=O)c1ccc(C(=O)Nc2nnc(-c3ccccc3Cl)o2)cc1 (centres undefined)	2.71
COc1ccc(-c2cc(C(=O)Nc3cc(C)n(Cc4ccc(Cl)cc4)n3)no2)cc1OC	9.64
Cc1ccc(S(=O)(=O)c2c(C)nn(C(C)(C)C)c2OC(=O)c2ccco2)cc1	12.1
CCCCCCc1cc2cc(-c3nnc(-c4ccccc4)o3)c(=O)oc2cc1O	3.5
O=C(CCC1COc2ccccc2O1)Nc1ccc(Cl)cn1 (centres undefined)	17.6
O=[N+]([O-])c1ccc(/C=N/Nc2nc(N3CCCC3)nc(N3CCCC3)n2)o1	16.2
COc1cc(/C=C/c2ccc3cccc(OC)c3n2)c(OC(C)=O)c([N+](=O)[O-])c1	6.27
Cc1ccc(S(=O)(=O)N2CCCN(S(=O)(=O)c3ccc(C(F)(F)F)cc3)CC2)cc1	7.11
CC(=O)C(C(C)=O)c1c(Cl)c(O)c(O)c2c(C(=O)c3ccccc3)coc12	5.38
O=c1[nH]c(=O)n(Cc2ccccc2)c2nc(-c3ccco3)cc(C(F)(F)F)c12	17
COC(=O)CS(=O)(=O)c1nnc([C@H](Cc2ccccc2)NC(=O)OC(C)(C)C)o1	8.85
CC(=O)Nc1ccc(S(=O)(=O)NC2=C(N3CCN(c4ccc(F)cc4)CC3)C(=O)c3ccccc3C2=O)cc1	2.38
CCc1ccc(-c2nc(CN3CCC(C(=O)N4CCN(c5ccccn5)CC4)CC3)c(C)o2)cc1	14.2
CC(C)(C)c1nn(-c2ccccc2)c2[nH]c(=O)c(CNCc3ccc4c(c3)OCO4)cc12	8.15

SMILES	EC50 [µM]
CCCCCCn1c(C)nc2c(c1=O)c1nc3ccccc3nc1n2/N=C/c1ccco1	14.5
COc1ccc2cc3cc(C(=O)Nc4ccc5c(c4)OCCO5)oc3nc2c1	11.7
O=C(Nc1nnc(-c2ccc3c(c2)OCCO3)o1)c1ccc(Cc2ccccc2)cc1	4.76
Cc1cc(C)c2c(=O)n(CC(=O)NCCCN3CCN(c4ccccc4F)CC3)sc2n1	12.3
C=C(C)COc1ccc(-c2n[nH]c(C)c2Oc2ccccc2OC)c(O)c1	10.9
CCCOC(=O)c1ccc(Oc2cn[nH]c2-c2ccc(OCC)cc2O)cc1	9.51
CCOc1cc(/C=N\NC(=O)Cn2nc([N+](=O)[O-])cc2C)ccc1OCc1cccc2ccccc12	20.7
Cc1ccc(Cn2nc(C)c(NC(=O)c3cc(-c4ccc5c(c4)OCO5)on3)c2C)cc1	10.2
CN1CCN(S(=O)(=O)c2ccc(NC(=O)Nc3cccc(Cl)c3)cc2)CC1	6.85
O=C(Nc1ccc(N2CCOCC2)cc1)Nc1ccc2nc(-c3ccco3)c(-c3ccco3)nc2c1	7.18
CN1CCN(c2ccccc2NC(=O)c2ccc(OCc3ccccc3)cc2)CC1	10.8
N=c1c2c(-c3ccccc3)c(-c3ccccc3)n(Cc3ccco3)c2ncn1Cc1ccco1	1.82
COc1ccc(S(=O)(=O)Nc2ccc(O)c3ccccc23)cc1	2.45
CCn1cc(C(=O)NCCc2ccccc2)c(=O)c2cc(F)c(N3CCN(C)CC3)cc21	16.8
Cc1cccc(-c2nc(CN3CCCC(C(=O)NC4CCC(C)CC4)C3)c(C)o2)c1 (centres undefined)	11.6
COc1ccc(-n2nc(C(=O)NCc3ccco3)c3c4ccccc4n(C)c3c2=O)cc1Cl	19.7
COc1ccc(NC(=O)/C(Cl)=C(/Cl)S(=O)(=O)Cc2ccccc2)cn1	4.48
CCCCc1oc2ccccc2c1C(=O)c1cc(I)c(OCCN(CC)CC)c(I)c1	5.72
COc1ccc(CNC(=O)c2c(N)n(CCCN3CCOCC3)c3nc4ccccc4nc23)cc1	10
CCCCN(CC)S(=O)(=O)c1ccc(C(=O)Nc2nnc(-c3ccccc3Cl)o2)cc1	3.8
CC1CCC(C(=O)c2c(O)c3ccccc3oc2=O)CC1 (centres undefined)	7.71
OCc1ccc(O)c2ncccc12	20.5
Cc1ccc2[nH]c3c(c2c1)CCC3=O	14.7
O=C(c1ccc(F)cc1)C(CN1CCOCC1)c1ccccc1 (centres undefined)	5.11
CCc1ccc(-c2nc(CN3CCC(C(=O)NCc4ccc(F)cc4)CC3)c(C)o2)cc1	5.89
COc1cccc2sc(Nc3nnc(-c4ccc(F)cc4)o3)nc12	0.963
